Screens from PubChem.
This excerpt belongs to a sample that is enriched for hits.
A1 apoptosis 2 – A1 inhibitors via caspase activation, primary screen, cell-based, luminescence, HTS, two replicates. caspase activation, % (concentration not given with the values). MEF A1-2A-BIM cells, caspase-Glo luminescence, 3 h; percent of clofoctol response, DMSO zero. 24,000 tested, under 10 active; in the data active = caspase activation above about 5.9%
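Test system – A1-2A-BIM-expressing MEF cells · Input – 2500 cells/well · Medium – RPMI-1640 growth medium with 10% FBS · Compound dosing – 50 nL pinned compound · Timing – 3 h compound exposure at 37 °C · Technique – Caspase-Glo luminescence (DEVD substrate) · Evaluation – Caspase-3/7 activity from luminescence increase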
T cruzi intra – inhibitors of intracellular Trypanosoma cruzi, primary screen, cell-based, plate reader, single point, set 2; intracellular Trypanosoma cruzi in host cells; activity score (inhibition), % at 5.01 µM; hit rate 4.9% among 22,000; AID 651903, 2012; in the data active = activity score above about 55%;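 note: parasites and compound incubated about four days before reading; 0% = median of neutral control wells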
INS-1E rescue – protection of INS-1E cells from cytokine death, primary screen, ATP luminescence, single point. INS-1E cytokine-induced death, 48 h; normalised: neutral wells 0, positive control 100. protection from cytokine-induced ATP loss, % at 10 µM. hit rate 0.1% among 20,000. AID 488910, 2010;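 active = mean replicate protection from cytokine-induced ATP loss at least 50% and at least 75% of replicates each reaching 50%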
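Test system: INS-1E rat cells | Quantity: 8000 cells per well | Medium: Phenol-red-free RPMI with 5% fetal bovine serum | Reagent: Cytokine cocktail of IFN-γ, TNF-α and IL-1β | Doses: One compound concentration, pin transfer | Timing: 48 h co-treatment, 10 min post-lysis read | Technique: Luminescent ATP assay (CellTiter-Glo)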
Active calls of the source: *; . = not tested or not shown.

SMILES	A1 apoptosis 2	T cruzi intra	INS-1E rescue
COC(=O)CCCCCCC(=O)N/N=C/[C@@H]1CCCN1C(=O)OC(C)(C)C	0.4	1.0	-1.9
Cc1ccc(S(=O)(=O)Nc2ccc3c(c2)CC(=O)N([C@@H](C)CO)C[C@H](C)[C@H](CN(C)Cc2ccc(Oc4ccccc4)cc2)O3)cc1	.	16.6	-35.9
O=C(CCCCCCC(=O)Nc1ccccc1O)N/N=C/c1ccccc1C(=O)O	.	-13.1	-3.1
CC(C)=CCC[C@H](C)C/C=N/NC(=O)CCCCC(=O)NO	-0.3	9.9	12.8
O=C(N/N=C/c1cc(Br)cs1)c1ccccn1	-10.2	-16.1	-3.6
Cc1noc(C)c1S(=O)(=O)Nc1ccc2c(c1)CC(=O)N([C@@H](C)CO)C[C@@H](C)[C@H](CN(C)Cc1ccccc1)O2	-0.7	.	.
O=C(CCCCC(=O)N/N=C/c1c(O)ccc2ccccc12)NO	-0.3	-4.3	131.5*
Cc1ccc(S(=O)(=O)N[C@@H](Cc2ccccc2)C(=O)NCCn2cc(-c3ccccc3N)nn2)cc1	-0.2	.	.
C[C@H]1CN([C@@H](C)CO)C(=O)Cc2cc(NC(=O)Nc3ccc4c(c3)OCO4)ccc2O[C@H]1CN(C)Cc1ccc(-c2ccccc2)cc1	.	76.4*	-38.9
C[C@H](CO)N1C[C@H](C)[C@@H](CN(C)Cc2ccc(C(F)(F)F)cc2)OCCCC[C@H](C)Oc2ccc(NS(=O)(=O)c3ccc(F)cc3)cc2C1=O	1.8	.	.
O=C(C1=C[C@H](c2coc3ccccc3c2=O)C[C@H](OCCCCO)O1)N1CCCCCCC1	1.7	.	.
C[C@@H]1CCCCO[C@H](CN(C)C(=O)Nc2ccc(C(F)(F)F)cc2)[C@H](C)CN([C@H](C)CO)C(=O)c2cc(NC(=O)Nc3ccc(F)cc3)ccc2O1	1.0	.	.
O=C(CCCCCCC(=O)Nc1ccccc1O)N/N=C/c1ccco1	-0.1	-4.5	2.2
Cc1ccc(F)cc1S(=O)(=O)N[C@@H]1CCN(Cc2ccc(CC(C)C)cc2)C1	0.5	.	.
C[C@H]1CN([C@@H](C)CO)C(=O)CCCn2nncc2CO[C@@H]1CN(C)S(=O)(=O)c1ccc(-c2ccccc2)cc1	.	83.7*	.
COC(=O)CCCCCCC(=O)N/N=C/c1cccc2ccccc12	.	16.2	6.2
O=C(N/N=C/C=C/c1ccccc1)c1ccccc1O	-1.7	-25.3	-57.1
C[C@@H]1CN([C@H](C)CO)C(=O)c2cccc(NC(=O)c3nc4ccccc4s3)c2O[C@H]1CN(C)Cc1ccc(Cl)c(Cl)c1	.	50.9	-60.4
O=C1O[C@H](c2ccccc2)[C@H](c2ccccc2)N2[C@H]1[C@@H](C(=O)Nc1nc3ccccc3s1)[C@]1(C(=O)Nc3ccc(C#CC4(O)CCCCCC4)cc31)[C@H]2c1ccc(OCCO)cc1	0.5	.	.
O=C(NO)c1ccc(C(=O)N/N=C/c2cccc(O)c2)cc1	-1.4	0.5	2.8
O=C(O)c1ccc(/C=N/NC(=O)c2ccccc2O)cc1	.	-22.1	-25.8
C[C@H]1CN([C@@H](C)CO)C(=O)c2cc(NC(=O)Nc3cccc4ccccc34)ccc2O[C@@H]1CN(C)Cc1ccc(Cl)c(Cl)c1	0.2	65.1*	-34.5
C[C@H]1CN([C@@H](C)CO)C(=O)c2cccc(NC(=O)c3ccc(-c4nccs4)cc3)c2O[C@H]1CN(C)Cc1ccc(-c2ccccc2)cc1	.	66.0*	-48.8
C[C@H](CO)N1C[C@H](C)[C@@H](CN(C)Cc2ccccc2)Oc2c(NC(=O)c3ccc(-c4nccs4)cc3)cccc2C1=O	.	53.4	-8.6
C[C@@H]1CN([C@H](C)CO)C(=O)CCCn2nncc2CO[C@H]1CN(C)Cc1ccc(-c2ccccc2)cc1	.	10.1	-9.0
SMILES	A1 apoptosis 2	T cruzi intra	INS-1E rescue
C[C@@H]1CN([C@H](C)CO)C(=O)Cc2cc(NC(=O)Cc3cn(C)c4ccccc34)ccc2O[C@H]1CN(C)CC1CCCCC1	0.2	59.8*	-0.9
Cc1noc(C)c1S(=O)(=O)Nc1ccc2c(c1)CC(=O)N([C@H](C)CO)C[C@H](C)[C@H](CN(C)Cc1ccc(Cl)c(Cl)c1)O2	0.9	52.7	-10.4
O=C(CCCCC(=O)N/N=C/c1cccnc1Cl)NO	.	2.3	17.0
Cc1ccc(S(=O)(=O)Nc2ccc3c(c2)CC(=O)N([C@H](C)CO)C[C@H](C)[C@H](CN(C)S(=O)(=O)c2ccc(Cl)cc2)O3)cc1	.	12.4	-4.4
O=C(O)CCCCCC(=O)N/N=C/c1nccs1	-0.2	-16.2	-3.2
C[C@@H]1CCCCO[C@@H](CN(C)C(=O)Nc2ccc(C(F)(F)F)cc2)[C@@H](C)CN([C@H](C)CO)C(=O)c2cc(NC(=O)Nc3ccc(C(F)(F)F)cc3)ccc2O1	.	68.8*	-3.4
C[C@@H]1CN([C@H](C)CO)C(=O)c2cccc(NC(=O)C3CC3)c2O[C@@H]1CN(C)Cc1ccc(Oc2ccccc2)cc1	.	-8.0	-23.9
C[C@H]1CCCCO[C@H](CN(C)Cc2ccc(Cl)c(Cl)c2)[C@@H](C)CN([C@@H](C)CO)C(=O)c2cc(NS(=O)(=O)c3ccc(F)cc3)ccc2O1	-1.5	.	.
Clc1nc(NC2CCN(Cc3ccccc3)CC2)c2cc(Br)ccc2n1	0.3	.	.
O=C(CCCCCC(=O)Nc1ccccc1O)N/N=C\c1cccnc1Br	.	-0.9	-6.7
O=C(CCCCCC(=O)N/N=C/c1c(F)c(F)c(F)c(F)c1F)NO	0.1	.	.
C[C@@H]1CCCCO[C@@H](CN(C)Cc2ccc(Cl)c(Cl)c2)[C@H](C)CN([C@H](C)CO)C(=O)c2cc(NC(=O)Cc3ccccc3)ccc2O1	-0.2	.	.
C[C@@H]1CCCCO[C@H](CN(C)C(=O)Nc2ccc(F)cc2)[C@@H](C)CN([C@H](C)CO)C(=O)c2cc(NC(=O)Nc3ccc(C(F)(F)F)cc3)ccc2O1	.	62.2*	-31.7
C[C@@H]1CCCCO[C@H](CN(C)S(=O)(=O)c2ccccc2)[C@@H](C)CN([C@H](C)CO)C(=O)c2cc(NC(=O)Nc3ccc(C(F)(F)F)cc3)ccc2O1	0.0	63.9*	-17.9
C[C@@H]1CN([C@@H](C)CO)C(=O)c2cccc(NC(=O)C3CCCCC3)c2O[C@H]1CN(C)Cc1ccc(Oc2ccccc2)cc1	.	65.6*	-94.7
COCCOC(=O)N1C(=O)[C@@]2(c3cc(C#Cc4ccc(OC)cc4)ccc31)[C@H](C(=O)N1CCCCCCC1)[C@H]1C(=O)O[C@H](c3ccccc3)[C@H](c3ccccc3)N1[C@@H]2c1ccc(O)cc1	-0.6	.	.
Cc1noc(C)c1S(=O)(=O)Nc1ccc2c(c1)C(=O)N([C@H](C)CO)C[C@H](C)[C@@H](CN(C)C(=O)Nc1ccc(C(F)(F)F)cc1)OCCCC[C@@H](C)O2	.	58.0*	2.2
CO[C@H]1O[C@H](CO)[C@@H](OC(=O)Nc2ccccc2)[C@H](OC(=O)Nc2ccccc2)[C@@H]1OC(=O)Nc1ccccc1	0.4	.	.
C[C@H]1CN([C@@H](C)CO)C(=O)c2cc(NS(=O)(=O)c3ccc(Cl)cc3)ccc2O[C@H]1CN(C)S(=O)(=O)c1ccc(Cl)cc1	.	44.1*	.
